Measured values collected from several papers.

Compound | target or system | effect on | technique | strain | time | quantity | value
COc1c(N2C[C@@H]3CCCN[C@@H]3C2)c(F)cc2c(=O)c(C(=O)O)cn(C3CC3)c12 | Mycobacteroides abscessus | microbial growth |  | ATCC19977 |  | MIC | 1 µM
Cc1sc2c(c1C)C(c1ccc(Cl)cc1)=N[C@@H](CC(=O)OC(C)(C)C)c1nnc(C)n1-2 | Jurkat | cell growth or viability | ATP luminescence |  | 72 h | IC50 | 1.01 µM
Oc1c(Br)cc(Br)cc1-c1[nH]c(Br)c(Br)c1Br | Pseudomonas aeruginosa | microbial growth |  | ATCC27853 |  | MIC | 64 µM
O=c1ccc2nc3ccc(O)cc3oc-2c1 | Pseudomonas aeruginosa | microbial growth |  |  | 24 h | MIC | > 32 µg/mL
COc1c(N2CC3CCCNC3C2)c(F)cc2c(=O)c(C(=O)OCc3cnc([N+](=O)[O-])s3)cn(C3CC3)c12 (centres unmarked) | Pseudomonas aeruginosa | microbial growth |  | ATCC27853 |  | MIC | 6 µM
Oc1c(Cl)cc(Cl)cc1-c1[nH]c(Cl)c(Cl)c1Cl | Pseudomonas aeruginosa | microbial growth |  | ATCC27853 |  | MIC | 64 µM
O=c1ccc2nc3ccc(OCc4ccc([N+](=O)[O-])o4)cc3oc-2c1 | Pseudomonas aeruginosa | microbial growth |  |  | 24 h | MIC | > 32 µg/mL
N.N.[Cl][Pt][Cl] | PLC | cell growth or viability | MTT |  | 72 h | IC50 | 8.21 µM
